Data: ChEMBL document CHEMBL4371017, “Discovery and optimization of pyrazole amides as antagonists of CCR1” (Bioorg Med Chem Lett, 2019)

Test system: not listed separately
Assay: Aqueous solubility of the compound
Type: physicochemical
Conditions: water
In the case of `Cc1c(C(=O)NCc2cccc(C(F)(F)F)c2)cnn1-c1ccc(Cl)c(Cl)c1`, the solubility is reported as < 1 µg/mL.

Target: T1, C-C chemokine receptor type 1 (Homo sapiens, UniProt P32246)
T1 sequence (P32246 whole entry): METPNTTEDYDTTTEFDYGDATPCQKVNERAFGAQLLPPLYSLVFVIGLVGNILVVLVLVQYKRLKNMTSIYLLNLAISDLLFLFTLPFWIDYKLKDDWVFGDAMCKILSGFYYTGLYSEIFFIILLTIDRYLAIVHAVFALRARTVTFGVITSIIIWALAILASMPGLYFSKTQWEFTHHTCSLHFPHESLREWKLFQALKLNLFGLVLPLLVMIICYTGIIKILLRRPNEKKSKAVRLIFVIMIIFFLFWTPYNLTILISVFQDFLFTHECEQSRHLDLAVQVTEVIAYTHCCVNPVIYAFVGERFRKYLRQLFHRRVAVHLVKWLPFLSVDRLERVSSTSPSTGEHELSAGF
Assay: Antagonist activity at recombinant CCR1 (unknown origin) expressed in non-adherent cells co-expressing Galpha16 assessed as inhibition of MIP-1 alpha-induced calcium flux by Fluo-4 NW or Calcium 4 dye based FLIPR TETRA assay
Type: functional, cell-based
Conditions: not given
Procedure, shortened: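 The cells stably co-express CCR1 and Gα16 and were loaded with dye for 1 h at room temperature with probenecid (Method A: Fluo-4 NW; Method B: Calcium 4), then plated at 20,000 cells/well. Compounds were tested at 10 doses from a 3,000 nM top (A 3-fold steps, B 4-fold), in 1% DMSO and HBSS/20 mM HEPES pH 7.4. Preincubation was 1 h at room temperature in the dark (A) or 30 min at 37°C then 30 min at room temperature (B). MIP-1α was added at EC80 and the calcium flux recorded.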
Compound `CCC[C@H](NC(=O)c1cnn(-c2ccc(Cl)cc2)c1C)c1cccc(C(F)(F)F)c1F` has an IC50 of 0.01 µM.
In the case of `Cc1c(C(=O)NCc2cccc(C(F)(F)F)c2)cnn1-c1ccccc1Cl`, the IC50 is reported as > 3 µM.
`Cc1c(C(=O)NCc2cccc(C(F)(F)F)c2)cnn1-c1ccc(Cl)cc1` gave an IC50 of 0.6 µM.
For `Cc1cccc(-n2ncc(C(=O)NCc3cccc(C(F)(F)F)c3)c2C)c1`, the IC50 was > 3 µM.
With `Cc1nn(-c2ccc(Cl)c(Cl)c2)c(C)c1C(=O)NCc1cccc(C(F)(F)F)c1` the IC50 was > 3 µM.
In the case of `COCc1c(C(=O)NCc2cccc(C(F)(F)F)c2)cnn1-c1ccc(Cl)cc1`, the IC50 is reported as > 3 µM.
`Cc1c(C(=O)NCc2cccc(C(F)(F)F)c2)cnn1-c1ccc(F)cc1` gave an IC50 of 0.79 µM.
For `Cc1c(C(=O)NCc2cccnc2)cnn1-c1ccc(Cl)cc1`, the IC50 was > 3 µM.
With `Cc1c(C(=O)NCc2ccc(S(C)(=O)=O)nc2)cnn1-c1ccc(Cl)c(Cl)c1` the IC50 was > 3 µM.
`Cc1cc(C(=O)NCc2cccc(C(F)(F)F)c2)c(C)n1-c1ccc(Cl)cc1` gave an IC50 of 0.35 µM.
With `Cc1c(C(=O)NCc2cccc(C(N)=O)c2)cnn1-c1ccc(Cl)cc1` the IC50 was > 3 µM.
For `Cc1c(C(=O)NCc2cccc(N)c2)cnn1-c1ccc(Cl)cc1`, the IC50 was > 3 µM.
`Cc1c(C(=O)NCc2cccc(C(F)(F)F)c2)nnn1-c1ccc(Cl)cc1` gave an IC50 of 2.4 µM.
With `Cc1nc(C(=O)NCc2cccc(C(F)(F)F)c2)nn1-c1ccc(Cl)cc1` the IC50 was > 3 µM.
Work on `O=C(NCc1cccc(C(F)(F)F)c1)c1cnn(-c2ccc(Cl)cc2)c1CO` yielded an IC50 of 1.2 µM.
For `Cc1c(C(=O)NCc2cccc(O)c2)cnn1-c1ccc(Cl)cc1`, the IC50 was > 3 µM.
`Cc1cc(-c2ccc(Cl)cc2)sc1C(=O)NCc1cccc(C(F)(F)F)c1` gave an IC50 of 1.9 µM.
With `Cc1c(C(=O)NCc2cccc(C(F)(F)F)c2)cnn1-c1cccc(Cl)c1` the IC50 was > 3 µM.
For `Cc1c(C(=O)NCc2cccc(C(F)(F)F)c2)cnn1-c1ccccc1`, the IC50 was > 3 µM.
`Cc1c(C(=O)N[C@@H](C)c2cccc(C(F)(F)F)c2F)cnn1-c1ccc(Cl)cc1` showed an IC50 of 0.028 µM.
In the case of `Cc1c(C(=O)NCc2ccncc2)cnn1-c1ccc(Cl)cc1`, the IC50 is reported as > 3 µM.
With `Cn1c(C(=O)NCc2cccc(C(F)(F)F)c2)cnc1-c1ccc(Cl)cc1` the IC50 was > 3 µM.
With `Cc1c(C(=O)NCc2cccc(C(F)(F)F)c2)cnn1-c1ccc([N+](=O)[O-])cc1` the IC50 was 0.96 µM.
With `Cc1c(C(=O)NCc2cccc(C(F)(F)F)c2)cnn1-c1ccc(Cl)c(Cl)c1` the IC50 was 0.5 µM.
For `Cn1cc(C(=O)NCc2cccc(C(F)(F)F)c2)nc1-c1ccc(Cl)cc1`, the IC50 was > 3 µM.
In the case of `Nc1c(C(=O)NCc2cccc(C(F)(F)F)c2)cnn1-c1ccc(Cl)cc1`, the IC50 is reported as > 3 µM.
With `CN(C)c1c(C(=O)NCc2cccc(C(F)(F)F)c2)cnn1-c1ccc(Cl)cc1` the IC50 was > 3 µM.
In the case of `Cc1c(C(=O)NCc2ccc(S(C)(=O)=O)cc2)cnn1-c1ccc(Cl)cc1`, the IC50 is reported as 1.7 µM.
Compound `Cc1c(C(=O)NCc2cccc(S(C)(=O)=O)c2)cnn1-c1ccc(Cl)cc1` has an IC50 of 2.1 µM.
For `CC(C)(O)c1ccc2c(c1)/C(=C\CCN1CC[C@](O)(c3ccc(Cl)cc3)C(C)(C)C1)c1cccnc1CO2`, the IC50 was 0.0008 µM.
`CNS(=O)(=O)c1ccc(CNC(=O)c2cnn(-c3ccc(Cl)cc3)c2C)cc1` gave an IC50 of 0.42 µM.
Work on `CC[C@H](NC(=O)c1cnn(-c2ccc(Cl)cc2)c1C)c1cccc(C(F)(F)F)c1F` yielded an IC50 of 0.013 µM.
In the case of `Cc1c(C(=O)NCc2cccc(C(F)(F)F)c2)cnn1-c1cccc(C(F)(F)F)c1`, the IC50 is reported as > 3 µM.
In the case of `Cc1c(C(=O)NCc2ccccc2S(C)(=O)=O)cnn1-c1ccc(Cl)cc1`, the IC50 is reported as > 3 µM.
With `CCCC(NC(=O)c1cnn(-c2ccc(Cl)cc2)c1C)c1ccc(S(C)(=O)=O)nc1` (stereo not drawn) the IC50 was 0.047 µM.
With `O=C(NCc1cccc(C(F)(F)F)c1)c1cnn(-c2ccc(Cl)cc2)c1C(F)(F)F` the IC50 was > 3 µM.
In the case of `Cc1c(C(=O)NCc2cccc(C(F)(F)F)c2)cnn1Cc1ccccc1`, the IC50 is reported as > 3 µM.
For `Cc1c(C(=O)NCc2ccccn2)cnn1-c1ccc(Cl)cc1`, the IC50 was > 3 µM.
With `Cc1nc(-c2ccc(Cl)cc2)sc1C(=O)NCc1cccc(C(F)(F)F)c1` the IC50 was > 3 µM.
For `O=C(NCc1cccc(C(F)(F)F)c1)c1cnn(-c2ccc(Cl)c(Cl)c2)c1`, the IC50 was > 3 µM.
`CC(C)[C@@H](NC(=O)NCC(C)(C)O)C(=O)N1CC[C@](O)(c2ccc(Cl)cc2)C(C)(C)C1` [BMS-817399] showed an IC50 of 0.003 µM.
Compound `COc1cc(N2CCN(C(=O)Cn3nc(-c4ncc[nH]4)c4cccnc43)CC2)ccc1Cl` [CCX354] has an IC50 of 0.002 µM.
